Test results reported in ChEMBL document CHEMBL3098047, “Design, synthesis and structure-activity relationships of substituted oxazole-benzamide antibacterial inhibitors of FtsZ” (Bioorg Med Chem Lett, 2014).
≈ marks a conversion by molar mass, not a printed value. One block for each compound: values may come before it.

What was measured:
[1] = Kinetic solubility of the compound in PBS buffer at pH 7.4 after 24 hrs by turbidimetric method; assay type: physicochemical; conditions: read-out: Kinetic_solubility
Summary of the method: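 Turbidimetric: doubling dilutions in DMSO diluted twenty-fold into PBS pH 7.4, equilibrated 24 h at room temperature, absorbance read at 620 nm. Value is highest concentration with no measurable precipitate.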

[2] = Clearance in Balb/c mouse at 3 mg/kg, iv by LC-MS/MS analysis; assay type: ADME, organism-based; parameters: dose 3 mg/kg, route intravenous; conditions: in vivo
[3] = Chemical stability of the compound in PBS buffer assessed as compound remaining at 10 uM at pH 7.4 after 24 hrs by LC-MS/MS analysis; assay type: physicochemical; conditions: read-out: Stability
Summary of the method: (§1)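 Compound at 10 μM in PBS pH 7.4 or neat mouse plasma, 5% v/v DMSO final, incubated 24 h at 37 °C. Samples extracted with acetonitrile and centrifuged; supernatant analysed by LC-MS; reported as % remaining.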

[4] = Initial plasma concentration in Balb/c mouse at 3 mg/kg, iv by LC-MS/MS analysis; assay type: ADME, organism-based; parameters: dose 3 mg/kg, route intravenous
Staphylococcus aureus [5] = test: Antibacterial activity against Staphylococcus aureus ATCC 29213 by broth microdilution method; assay type: functional
Summary of the method: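 Broth microdilution MIC per CLSI guidelines against S. aureus ATCC 29213; MIC in µg/mL.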

[6] = Metabolic stability in mouse plasma assessed as compound remaining at 10 uM after 24 hrs by LC-MS/MS analysis; assay type: ADME, cell-free; conditions: read-out: Stability; summary of the method: as §1
[7] = Half life in CD-1 mouse hepatocytes at 10 uM by LC-MS/MS analysis; assay type: ADME, cell-based, Hepatocyte
Summary of the method: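 Cryopreserved CD-1 mouse hepatocytes (5×10^4 cells), compound 10 μM in duplicate, 0.5% v/v DMSO final; stopped with DMSO at seven time points up to 120 min. Acetonitrile extraction, centrifugation, LC-MS of supernatant; half-life in min.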

[8] = Half life in Balb/c mouse at 3 mg/kg, iv by LC-MS/MS analysis; assay type: ADME, organism-based; parameters: dose 3 mg/kg, route intravenous; conditions: in vivo
[9] = Volume of distribution in Balb/c mouse at 3 mg/kg, iv by LC-MS/MS analysis; assay type: ADME, organism-based; parameters: dose 3 mg/kg, route intravenous; conditions: in vivo
[10] = molecular target: T1, Cell division protein FtsZ (Staphylococcus aureus) (UniProt P0A031); test: Inhibition of Staphylococcus aureus ATCC 29213 FtsZ-mediated cell division phenotype
T1 sequence (whole entry): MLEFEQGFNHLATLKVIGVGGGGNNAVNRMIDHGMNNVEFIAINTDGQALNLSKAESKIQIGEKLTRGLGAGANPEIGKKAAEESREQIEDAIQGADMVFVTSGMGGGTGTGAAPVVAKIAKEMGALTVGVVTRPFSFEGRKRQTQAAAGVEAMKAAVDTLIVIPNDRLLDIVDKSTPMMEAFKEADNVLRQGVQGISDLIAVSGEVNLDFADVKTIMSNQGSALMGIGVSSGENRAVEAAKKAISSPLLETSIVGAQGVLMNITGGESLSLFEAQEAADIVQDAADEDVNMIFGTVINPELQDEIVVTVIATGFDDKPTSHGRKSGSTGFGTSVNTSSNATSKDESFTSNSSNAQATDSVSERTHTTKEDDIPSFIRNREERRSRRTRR
Summary of the method: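 S. aureus ATCC 29213 cell division inhibition assay run alongside MIC testing; value is the lowest concentration at which an inhibition of cell division phenotype was seen (µg/mL).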

[11] = AUC in Balb/c mouse at 3 mg/kg, iv by LC-MS/MS analysis; assay type: ADME, organism-based; parameters: dose 3 mg/kg, route intravenous; conditions: plasma
[12] = Half life in mouse microsomes at 10 uM by LC-MS/MS analysis; assay type: ADME, Microsome
Summary of the method: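 Mouse microsomes at 1 mg/mL protein, compound 10 μM, 0.1% v/v DMSO final; started with 1 mM NADPH, stopped with DMSO at 0, 10, 30, 60 min. Acetonitrile extraction, centrifugation, LC-MS of supernatant; half-life in min.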

Staphylococcus aureus [13] = test: Antibacterial activity against Staphylococcus aureus harboring FtsZ G196A mutant by broth microdilution method; assay type: functional
Summary of the method: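 S. aureus ATCC 29213 derivative with G196A substitution in FtsZ; MIC by broth microdilution following CLSI guidelines; reported in µg/mL.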

Structure (SMILES): CC(Oc1ccc(F)c(C(N)=O)c1F)c1nc(-c2ccc(OC(F)(F)F)cc2)c(Br)o1 (racemic)
clearance [2]: 36 mL/min/kg
remaining at 24 h, 10 µM [3]: 96%
C0 [4]: 2500 ng/mL
MIC (Staphylococcus aureus [5]): 0.12 µg/mL (≈ 0.237 µM)
remaining at 24 h, 10 µM [6]: 104%
half-life at 10 µM [7]: 1.69 h
half-life [8]: 0.883 h
Vd [9]: 2.7 L/kg
MIC [10]: 0.12 µg/mL (≈ 0.237 µM)
AUC [11]: 1400 ng·h/mL
half-life at 10 µM [12]: > 2 h

Structure (SMILES): NC(=O)c1c(F)ccc(OC(COC(=O)CCC(=O)O)c2nc(-c3ccc(C(F)(F)F)cc3)c(Br)o2)c1F (racemic)
solubility kinetic at 24 h [1]: 200 µg/mL (≈ 329 µM)

Structure (SMILES): CC(Oc1ccc(F)c(C(N)=O)c1F)c1nc(-c2ccc(OC(F)(F)F)cc2)c(Cl)o1 (racemic)
clearance [2]: 31 mL/min/kg
C0 [4]: 2100 ng/mL
MIC (Staphylococcus aureus [5]): 0.12 µg/mL (≈ 0.259 µM)
half-life [8]: 1.32 h
Vd [9]: 3.5 L/kg
MIC [10]: 0.25 µg/mL (≈ 0.54 µM)
AUC [11]: 1600 ng·h/mL

Structure (SMILES): NC(=O)c1c(F)ccc(OC(CCC(=O)O)c2nc(-c3ccc(C(F)(F)F)cc3)c(Br)o2)c1F (racemic)
MIC (Staphylococcus aureus [5]): 8 µg/mL (≈ 14.6 µM)
MIC [10]: 8 µg/mL (≈ 14.6 µM)
solubility kinetic at 24 h [1]: 400 µg/mL (≈ 728 µM)

Structure (SMILES): CNCCNC(=O)OCC(Oc1ccc(F)c(C(N)=O)c1F)c1nc(-c2ccc(C(F)(F)F)cc2)c(Br)o1 (racemic)
solubility kinetic at 24 h [1]: 200 µg/mL (≈ 329 µM)

Structure (SMILES): CC(Oc1ccc(F)c(C(N)=O)c1F)c1nc(-c2ccc(C(F)(F)F)cc2)c(Br)o1 (racemic)
clearance [2]: 22 mL/min/kg
C0 [4]: 2000 ng/mL
MIC (Staphylococcus aureus [5]): 0.06 µg/mL (≈ 0.122 µM)
half-life [8]: 1.05 h
Vd [9]: 2 L/kg
MIC [10]: 0.06 µg/mL (≈ 0.122 µM)
AUC [11]: 2200 ng·h/mL

Structure (SMILES): NC(=O)c1c(F)ccc(OC(COC(=O)NCC(=O)O)c2nc(-c3ccc(C(F)(F)F)cc3)c(Br)o2)c1F (racemic)
solubility kinetic at 24 h [1]: 800 µg/mL (≈ 1320 µM)

Structure (SMILES): NC(=O)c1c(F)ccc(OC(CO)c2nc(-c3ccc(C(F)(F)F)cc3)c(Br)o2)c1F (racemic)
clearance [2]: 7 mL/min/kg
remaining at 24 h, 10 µM [3]: 102%
C0 [4]: 4200 ng/mL
MIC (Staphylococcus aureus [5]): 0.25 µg/mL (≈ 0.493 µM)
remaining at 24 h, 10 µM [6]: 100%
half-life at 10 µM [7]: 1.19 h
half-life [8]: 2.12 h
Vd [9]: 1.3 L/kg
MIC [10]: 0.5 µg/mL (≈ 0.986 µM)
solubility kinetic at 24 h [1]: 100 µg/mL (≈ 197 µM)
AUC [11]: 6700 ng·h/mL
half-life at 10 µM [12]: > 2 h
MIC (Staphylococcus aureus [13]): 8 µg/mL (≈ 15.8 µM)

Structure (SMILES): NC(=O)c1c(F)ccc(OCc2nc(-c3ccc(C(F)(F)F)cc3)c(Br)o2)c1F
MIC (Staphylococcus aureus [5]): 0.12 µg/mL (≈ 0.251 µM)
MIC [10]: 0.12 µg/mL (≈ 0.251 µM)
solubility kinetic at 24 h [1]: 12.5 µg/mL (≈ 26.2 µM)
MIC (Staphylococcus aureus [13]): 4 µg/mL (≈ 8.38 µM)

Structure (SMILES): NC(=O)c1c(F)ccc(OC(COC(=O)N2CCNCC2)c2nc(-c3ccc(C(F)(F)F)cc3)c(Br)o2)c1F (racemic)
solubility kinetic at 24 h [1]: 200 µg/mL (≈ 323 µM)

Structure (SMILES): CCc1oc(COc2ccc(F)c(C(N)=O)c2F)nc1-c1ccc(OC)cc1
clearance [2]: 319 mL/min/kg
remaining at 24 h, 10 µM [3]: 97%
C0 [4]: 1100 ng/mL
MIC (Staphylococcus aureus [5]): 0.12 µg/mL (≈ 0.309 µM)
remaining at 24 h, 10 µM [6]: 100%
half-life at 10 µM [7]: 0.39 h
half-life [8]: 0.167 h
Vd [9]: 4.3 L/kg
MIC [10]: 0.12 µg/mL (≈ 0.309 µM)
AUC [11]: 200 ng·h/mL
half-life at 10 µM [12]: 1.19 h
MIC (Staphylococcus aureus [13]): > 64 µg/mL

Structure (SMILES): NC(=O)c1c(F)ccc(OCc2nc3cc(Cl)cnc3s2)c1F
MIC (Staphylococcus aureus [5]): 1 µg/mL (≈ 2.81 µM)
MIC [10]: 0.5 µg/mL (≈ 1.41 µM)
MIC (Staphylococcus aureus [13]): > 64 µg/mL

Structure (SMILES): CC(=O)OCC(Oc1ccc(F)c(C(N)=O)c1F)c1nc(-c2ccc(C(F)(F)F)cc2)c(Br)o1 (racemic)
MIC (Staphylococcus aureus [5]): 0.5 µg/mL (≈ 0.91 µM)
MIC [10]: 0.5 µg/mL (≈ 0.91 µM)
solubility kinetic at 24 h [1]: 25 µg/mL (≈ 45.5 µM)

Structure (SMILES): COc1ccc(-c2coc(COc3ccc(F)c(C(N)=O)c3F)n2)cc1
MIC (Staphylococcus aureus [5]): 2 µg/mL (≈ 5.55 µM)
MIC [10]: 2 µg/mL (≈ 5.55 µM)
MIC (Staphylococcus aureus [13]): > 64 µg/mL

Structure (SMILES): Cc1oc(COc2ccc(F)c(C(N)=O)c2F)nc1-c1ccc(Cl)cc1
MIC (Staphylococcus aureus [5]): 0.5 µg/mL (≈ 1.32 µM)
MIC [10]: 0.5 µg/mL (≈ 1.32 µM)
MIC (Staphylococcus aureus [13]): > 64 µg/mL

The next lines start with the values.

solubility kinetic at 24 h [1]: 800 µg/mL (≈ 1290 µM)
Structure (SMILES): NC(=O)c1c(F)ccc(OC(COC(=O)Nc2nnn[nH]2)c2nc(-c3ccc(C(F)(F)F)cc3)c(Br)o2)c1F (racemic)

solubility kinetic at 24 h [1]: 100 µg/mL (≈ 155 µM)
Structure (SMILES): NC(=O)c1c(F)ccc(OC(COC(=O)NCCc2c[nH]cn2)c2nc(-c3ccc(C(F)(F)F)cc3)c(Br)o2)c1F (racemic)

solubility kinetic at 24 h [1]: > 800 µg/mL
Structure (SMILES): NC(=O)c1c(F)ccc(OC(COP(=O)(O)O)c2nc(-c3ccc(C(F)(F)F)cc3)c(Br)o2)c1F (racemic)

solubility kinetic at 24 h [1]: 400 µg/mL (≈ 618 µM)
Structure (SMILES): NC(=O)c1c(F)ccc(OC(COC(=O)NCCN2CCCC2)c2nc(-c3ccc(C(F)(F)F)cc3)c(Br)o2)c1F (racemic)

MIC (Staphylococcus aureus [5]): 0.5 µg/mL (≈ 0.907 µM)
MIC [10]: 0.5 µg/mL (≈ 0.907 µM)
solubility kinetic at 24 h [1]: 100 µg/mL (≈ 181 µM)
Structure (SMILES): NC(=O)c1c(F)ccc(OC(CC(O)CO)c2nc(-c3ccc(C(F)(F)F)cc3)c(Br)o2)c1F (racemic)

clearance [2]: 137 mL/min/kg
remaining at 24 h, 10 µM [3]: 98%
C0 [4]: 1200 ng/mL
MIC (Staphylococcus aureus [5]): 0.03 µg/mL (≈ 0.0737 µM)
remaining at 24 h, 10 µM [6]: 101%
half-life at 10 µM [7]: 0.298 h
half-life [8]: 0.417 h
Vd [9]: 5 L/kg
MIC [10]: 0.015 µg/mL (≈ 0.0369 µM)
AUC [11]: 400 ng·h/mL
half-life at 10 µM [12]: 1.14 h
Structure (SMILES): CCCc1oc(COc2ccc(F)c(C(N)=O)c2F)nc1-c1ccc(Cl)cc1

MIC (Staphylococcus aureus [5]): 1 µg/mL (≈ 1.87 µM)
MIC [10]: 1 µg/mL (≈ 1.87 µM)
solubility kinetic at 24 h [1]: 50 µg/mL (≈ 93.4 µM)
Structure (SMILES): NC(=O)c1c(F)ccc(OC(CCCO)c2nc(-c3ccc(C(F)(F)F)cc3)c(Br)o2)c1F (racemic)
